From ChEMBL document CHEMBL1150377, “Design of antiangiogenic hypoxic cell radiosensitizers: 2-nitroimidazoles containing a 2-aminomethylene-4-cyclopentene-1,3-dione moiety” (Bioorg Med Chem, 2008) come the findings set out here.

SMILES strings stand for the structures.

The species named for one test is Gallus gallus. In words: Antiangiogenic activity in chick embryo chorioallantoic membrane assessed as number of eggs showing 3 mm avascular zone at 100 ug relative to control. The format is functional, tissue-based. A digest of the protocol:
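Chick CAM assay on 4-day-old embryos in shell; 10 µL sample in 1% methyl cellulose/0.9% NaCl applied inside a ring on the CAM, 48 h at 37.6 °C, then fat emulsion injected to show vessels. Six eggs per group, repeated more than three times. Inhibition (%) = eggs with ≥3 mm avascular zone around ring / eggs in group ×100.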

Test [1] addresses 72 kDa type IV collagenase (Homo sapiens, UniProt P08253). In words: Inhibition of human bowes melanoma cell MMP2.
For test [2], the target named is Matrix metalloproteinase-9 (Bos taurus, UniProt P52176). In words: Inhibition of bovine arterial endothelial cell MMP9. It is filed as cell-based.
Chain of Matrix metalloproteinase-9 (P52176 whole entry): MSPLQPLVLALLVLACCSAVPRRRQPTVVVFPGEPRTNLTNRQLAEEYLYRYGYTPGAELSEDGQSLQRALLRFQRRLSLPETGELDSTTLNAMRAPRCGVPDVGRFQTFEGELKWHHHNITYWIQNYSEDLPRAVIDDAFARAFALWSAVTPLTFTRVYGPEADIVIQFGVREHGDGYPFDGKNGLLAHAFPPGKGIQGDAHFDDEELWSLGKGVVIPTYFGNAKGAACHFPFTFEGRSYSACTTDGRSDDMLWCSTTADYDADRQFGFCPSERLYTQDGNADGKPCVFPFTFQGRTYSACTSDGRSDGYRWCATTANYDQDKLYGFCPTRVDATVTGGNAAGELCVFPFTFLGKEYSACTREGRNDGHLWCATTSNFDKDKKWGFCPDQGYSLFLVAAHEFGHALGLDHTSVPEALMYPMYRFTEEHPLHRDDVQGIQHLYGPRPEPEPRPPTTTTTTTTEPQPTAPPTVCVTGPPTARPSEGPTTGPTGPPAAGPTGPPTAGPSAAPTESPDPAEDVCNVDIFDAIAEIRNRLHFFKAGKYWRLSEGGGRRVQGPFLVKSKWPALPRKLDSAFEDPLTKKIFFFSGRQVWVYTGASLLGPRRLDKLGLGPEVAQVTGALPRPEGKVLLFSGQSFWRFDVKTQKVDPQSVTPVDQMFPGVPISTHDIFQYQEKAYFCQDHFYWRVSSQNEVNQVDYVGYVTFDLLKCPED
Test [3] is described as follows: Radiosensitizing activity in mouse EMT6/KU cells assessed as enhancement ratio reducing surviving fraction of cells at […] after 5 to 7 days. The format is functional. A digest of the protocol: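 They were then irradiated with 6 MV X-rays at 2.0 Gy/min, replated, and scored for colonies after 5–7 days. Survival curves were least-squares fitted. ER is the ratio of radiation doses giving 1% survival.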

A short description of test [4]: Radiosensitizing activity in mouse EMT6/KU cells assessed as enhancement ratio reducing surviving fraction of cells at 1 mM after 5 to 7 days. It is filed as functional. The essentials: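 EMT6/KU cells at 2×10⁶ cells/mL in drug-containing MEM in glass tubes, made hypoxic with 95% N₂/5% CO₂ for 60 min. Irradiated with 6 MV X-rays at 2.0 Gy/min, then plated. After 5–7 days replated for colony formation. Survival curves fitted by least squares; ER = ratio of radiation doses giving 1% survival.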

Test [5] concerns the target Vascular endothelial growth factor receptor 1 (Homo sapiens, UniProt P17948). In words: Inhibition of Flt1 expressed in mouse NIH3T3 cells by autoradiography. It is filed as cell-based.
In test [6] the target is Epidermal growth factor receptor (Homo sapiens, UniProt P00533). In words: Inhibition of human A431 cell EGFRK assessed as 32P phosphorylation by scintillation counter. It is filed as cell-based. The following applies: a-431. The essentials:
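Solubilized A431 cell lysate, debris removed, incubated with or without EGF for 30 min at 25 °C. Reaction started with [γ-³²P]ATP, 10 min at 0 °C. After stopping and washing, receptor phosphorylation measured as ³²P by scintillation counting.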

Chain of 72 kDa type IV collagenase (P08253 whole entry): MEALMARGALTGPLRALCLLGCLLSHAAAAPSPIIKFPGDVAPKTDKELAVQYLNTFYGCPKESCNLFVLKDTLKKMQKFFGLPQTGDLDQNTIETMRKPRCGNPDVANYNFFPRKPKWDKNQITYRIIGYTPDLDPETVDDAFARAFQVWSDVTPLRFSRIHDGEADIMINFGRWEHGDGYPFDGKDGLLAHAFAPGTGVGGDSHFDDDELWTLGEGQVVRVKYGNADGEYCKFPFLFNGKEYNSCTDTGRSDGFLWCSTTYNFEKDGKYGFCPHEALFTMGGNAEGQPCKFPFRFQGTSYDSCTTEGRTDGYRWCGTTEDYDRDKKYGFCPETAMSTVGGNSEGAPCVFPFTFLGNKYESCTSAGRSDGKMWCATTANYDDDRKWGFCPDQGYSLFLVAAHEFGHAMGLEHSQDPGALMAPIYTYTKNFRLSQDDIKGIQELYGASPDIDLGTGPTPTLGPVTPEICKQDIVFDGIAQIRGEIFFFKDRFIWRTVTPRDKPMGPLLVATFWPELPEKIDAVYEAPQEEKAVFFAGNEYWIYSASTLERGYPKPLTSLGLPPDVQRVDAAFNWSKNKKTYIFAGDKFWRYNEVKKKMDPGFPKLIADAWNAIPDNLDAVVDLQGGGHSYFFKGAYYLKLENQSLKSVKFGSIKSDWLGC
Chain of Epidermal growth factor receptor (P00533 whole entry): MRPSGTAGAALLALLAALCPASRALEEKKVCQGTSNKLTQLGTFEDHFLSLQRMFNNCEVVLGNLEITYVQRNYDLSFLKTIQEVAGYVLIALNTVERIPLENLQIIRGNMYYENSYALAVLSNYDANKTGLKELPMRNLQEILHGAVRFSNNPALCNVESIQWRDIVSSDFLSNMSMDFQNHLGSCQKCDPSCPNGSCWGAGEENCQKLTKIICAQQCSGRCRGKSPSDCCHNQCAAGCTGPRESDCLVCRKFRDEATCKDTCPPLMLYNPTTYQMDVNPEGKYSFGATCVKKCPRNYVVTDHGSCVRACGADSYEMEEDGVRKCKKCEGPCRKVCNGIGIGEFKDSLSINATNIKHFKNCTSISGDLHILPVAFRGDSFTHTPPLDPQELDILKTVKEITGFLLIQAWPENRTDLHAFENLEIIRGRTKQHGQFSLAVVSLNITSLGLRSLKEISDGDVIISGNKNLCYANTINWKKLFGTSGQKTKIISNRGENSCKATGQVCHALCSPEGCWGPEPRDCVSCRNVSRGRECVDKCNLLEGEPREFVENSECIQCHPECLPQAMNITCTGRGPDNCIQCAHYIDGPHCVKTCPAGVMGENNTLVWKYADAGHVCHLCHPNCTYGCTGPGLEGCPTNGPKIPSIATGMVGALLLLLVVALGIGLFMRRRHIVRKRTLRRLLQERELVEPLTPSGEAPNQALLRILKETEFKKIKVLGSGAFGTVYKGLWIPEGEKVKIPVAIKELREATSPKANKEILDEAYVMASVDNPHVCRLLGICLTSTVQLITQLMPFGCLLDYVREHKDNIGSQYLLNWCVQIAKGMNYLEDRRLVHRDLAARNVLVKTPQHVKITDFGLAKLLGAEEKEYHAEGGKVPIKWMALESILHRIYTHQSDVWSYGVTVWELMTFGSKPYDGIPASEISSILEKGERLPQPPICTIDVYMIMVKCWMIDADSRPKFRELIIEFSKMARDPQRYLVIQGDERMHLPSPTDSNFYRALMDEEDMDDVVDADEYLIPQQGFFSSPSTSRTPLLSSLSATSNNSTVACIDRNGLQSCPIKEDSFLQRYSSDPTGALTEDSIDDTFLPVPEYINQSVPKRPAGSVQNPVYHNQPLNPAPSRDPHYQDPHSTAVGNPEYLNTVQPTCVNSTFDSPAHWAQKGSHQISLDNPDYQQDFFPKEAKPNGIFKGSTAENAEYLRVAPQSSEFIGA
Chain of Vascular endothelial growth factor receptor 1 (P17948 whole entry): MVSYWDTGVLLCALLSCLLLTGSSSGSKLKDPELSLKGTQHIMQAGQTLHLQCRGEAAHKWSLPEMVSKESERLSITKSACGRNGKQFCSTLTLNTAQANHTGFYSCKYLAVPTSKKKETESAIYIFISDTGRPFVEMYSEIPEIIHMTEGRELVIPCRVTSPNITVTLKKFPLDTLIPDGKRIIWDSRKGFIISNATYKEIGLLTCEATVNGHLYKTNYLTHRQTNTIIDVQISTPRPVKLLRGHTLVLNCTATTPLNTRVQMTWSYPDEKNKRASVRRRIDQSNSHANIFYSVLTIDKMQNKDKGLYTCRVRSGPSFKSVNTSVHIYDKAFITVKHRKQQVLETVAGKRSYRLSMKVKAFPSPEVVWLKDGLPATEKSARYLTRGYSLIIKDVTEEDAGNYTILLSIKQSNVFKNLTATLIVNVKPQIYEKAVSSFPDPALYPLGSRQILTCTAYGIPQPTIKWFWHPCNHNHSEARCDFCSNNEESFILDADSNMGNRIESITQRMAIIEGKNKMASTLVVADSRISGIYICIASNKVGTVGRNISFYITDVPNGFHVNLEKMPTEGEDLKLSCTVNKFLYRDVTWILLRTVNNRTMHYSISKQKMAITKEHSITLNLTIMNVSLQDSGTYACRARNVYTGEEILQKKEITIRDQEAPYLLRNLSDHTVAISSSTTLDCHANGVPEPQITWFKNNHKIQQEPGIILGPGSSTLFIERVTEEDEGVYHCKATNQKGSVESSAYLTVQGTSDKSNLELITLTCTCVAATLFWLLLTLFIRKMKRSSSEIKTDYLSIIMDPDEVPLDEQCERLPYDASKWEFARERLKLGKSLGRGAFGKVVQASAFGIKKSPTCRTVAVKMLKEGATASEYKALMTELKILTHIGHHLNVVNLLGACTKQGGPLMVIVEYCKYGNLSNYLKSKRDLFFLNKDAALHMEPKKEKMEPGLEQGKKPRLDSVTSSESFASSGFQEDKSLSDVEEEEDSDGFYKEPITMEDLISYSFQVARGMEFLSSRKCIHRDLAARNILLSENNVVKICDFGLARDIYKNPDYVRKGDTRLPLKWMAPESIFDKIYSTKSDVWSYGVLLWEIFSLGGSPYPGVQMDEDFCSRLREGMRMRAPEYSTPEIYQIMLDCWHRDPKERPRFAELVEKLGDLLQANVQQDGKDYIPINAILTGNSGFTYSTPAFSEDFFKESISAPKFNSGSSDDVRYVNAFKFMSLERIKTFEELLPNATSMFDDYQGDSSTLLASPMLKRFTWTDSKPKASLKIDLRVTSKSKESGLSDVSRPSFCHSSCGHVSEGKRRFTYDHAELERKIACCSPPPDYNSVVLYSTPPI

As a reminder, the inhibition is the drop in the measured response relative to a control, in per cent. Take `COC[C@H](Cn1ccnc1[N+](=O)[O-])OC(=O)c1ccc(NC(=O)C(F)(F)F)cc1`: in the test filed under Gallus gallus, the inhibition was determined as 83%. The IC50 in test [1] and in test [2] was > 240 µM⁻¹ each time. Moreover, the Ratio in test [3] is on record as 1.84.
As for `O=C(Cn1ccnc1[N+](=O)[O-])NCCO` [ETANIDAZOLE], the Ratio in test [4] was found to be 1.72.
On to `COC[C@@H](Cn1ccnc1[N+](=O)[O-])OC(=O)c1ccc(NC=C2C(=O)C=CC2=O)cc1`, for which the IC50 in test [1] came to 24 µM⁻¹; in test [2], 53 µM⁻¹; in test [5], 23.4 µM⁻¹.
In the case of `COC[C@H](Cn1ccnc1[N+](=O)[O-])OC(=O)c1ccc(NC=C2C(=O)C=CC2=O)cc1`, in test [6], the IC50 is 23 µM⁻¹.
As for `COC[C@@H](Cn1ccnc1[N+](=O)[O-])OC(=O)c1ccc(NC(=O)C(F)(F)F)cc1`, the inhibition in the test filed under Gallus gallus is 43%. Also, the IC50 in test [1] and in test [2] was > 240 µM⁻¹ in each case. Also, the Ratio in test [3] amounted to 2.02.
Consider `CC(C)(C)c1ccc(OC[C@H](Cn2ccnc2[N+](=O)[O-])OC(=O)c2ccc(NC=C3C(=O)C=CC3=O)cc2)cc1`, for which the IC50 in test [1] is 183 µM⁻¹; in test [2], 103 µM⁻¹; in test [6], 18.4 µM⁻¹; in test [5] it was 184 µM⁻¹.
As for `CC(C)(C)c1ccc(OC[C@@H](Cn2ccnc2[N+](=O)[O-])OC(=O)c2ccc(NC=C3C(=O)C=CC3=O)cc2)cc1`, the IC50 in test [2] was found to be 67 µM⁻¹; in test [6], 1.8 µM⁻¹; in test [5] it was 18.4 µM⁻¹.
